Assay results: paper PMC7451030 (European journal of medicinal chemistry, 2020)
pIC50: −log10 of the molar value.

How the values were obtained:
CEM xenograft tumor = settings: for xenograft volume of untreated group relative to treated group: SCID mice, CEM xenograft, doxorubicin 20 mg/kg i.p., F18 50 mg/kg i.p., 18 days
GLUT1 = settings: read-out: GLUT1 IC50; commercially available GLUT1 inhibitor; cited from earlier work
human GLUT4 = biological target: T1, human GLUT4 (Homo sapiens, UniProt P14672); experiment: GLUT4 transport assay; format: cell-based; settings: 100 μM compound
T1 sequence (P14672 1-509): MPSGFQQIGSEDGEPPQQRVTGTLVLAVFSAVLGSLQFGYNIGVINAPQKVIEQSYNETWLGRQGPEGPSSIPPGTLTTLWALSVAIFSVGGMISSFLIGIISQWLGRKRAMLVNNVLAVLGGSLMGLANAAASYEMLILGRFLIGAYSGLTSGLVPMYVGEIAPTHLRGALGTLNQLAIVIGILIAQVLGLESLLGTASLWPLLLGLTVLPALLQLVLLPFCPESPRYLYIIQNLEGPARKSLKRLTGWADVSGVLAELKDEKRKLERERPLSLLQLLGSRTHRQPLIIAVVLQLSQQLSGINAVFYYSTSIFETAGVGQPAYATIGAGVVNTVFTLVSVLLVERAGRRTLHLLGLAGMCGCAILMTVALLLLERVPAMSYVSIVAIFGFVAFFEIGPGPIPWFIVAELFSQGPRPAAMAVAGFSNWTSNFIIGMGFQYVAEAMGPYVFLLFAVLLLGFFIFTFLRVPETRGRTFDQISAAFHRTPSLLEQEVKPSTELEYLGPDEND
Method in brief: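 GLUT4 was expressed in hxt0 yeast VW4000fgy1erg4 grown at 30 °C in SC-uracil with 1% maltose, then 0.2% glucose. Washed cells were assayed in PBS pH 7.4 at OD600 ~10 with 100 µM compound (1% DMSO final) and 5 mM 14C-glucose for 10 min. The reaction was stopped with cold KPi/LiCl pH 5.5, then filtered and counted by scintillation. Values are relative to 1% DMSO and 200 µM phloretin controls.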

human GLUT1 = biological target: T2, human GLUT1 (Homo sapiens, UniProt P11166); experiment: GLUT1 transport assay; format: cell-based; settings: 100 μM compound
T2 sequence (P11166 1-492): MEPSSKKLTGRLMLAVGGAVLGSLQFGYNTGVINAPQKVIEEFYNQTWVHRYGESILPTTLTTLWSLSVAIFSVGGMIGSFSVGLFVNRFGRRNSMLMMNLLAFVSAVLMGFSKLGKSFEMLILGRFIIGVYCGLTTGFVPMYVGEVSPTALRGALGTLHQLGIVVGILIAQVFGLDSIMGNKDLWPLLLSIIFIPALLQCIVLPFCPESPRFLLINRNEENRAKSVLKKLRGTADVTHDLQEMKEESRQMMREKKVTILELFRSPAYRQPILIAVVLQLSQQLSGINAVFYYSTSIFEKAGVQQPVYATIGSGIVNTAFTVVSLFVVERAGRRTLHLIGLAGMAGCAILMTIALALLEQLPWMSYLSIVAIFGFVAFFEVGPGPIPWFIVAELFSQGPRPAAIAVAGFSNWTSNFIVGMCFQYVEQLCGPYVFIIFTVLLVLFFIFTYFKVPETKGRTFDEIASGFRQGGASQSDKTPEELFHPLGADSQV
Method in brief: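 hxt0 yeast VW4000fgy1 expressing human GLUT1 was grown at 30 °C in SC-uracil with 2% maltose for 2–3 days, then 2% glucose for 1–2 days. Cells were resuspended in PBS pH 7.4 at OD600 ~10 and given 100 µM compound (1% DMSO final). Uptake of 5 mM 14C-glucose ran 10 min, then ice-cold KPi/LiCl quench pH 5.5, filtration and scintillation counting. Activity was taken relative to 1% DMSO and 200 µM phloretin.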

human GLUT5 = experiment: GLUT5 transport assay; format: cell-based; settings: 100 μM compound; 10 mM C14-fructose
Method in brief: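 VW4000 hxt0 yeast carrying human GLUT5 was grown for 1 day in YEP with 2% maltose and 100 µg/ml G418, then 1–2 days in 2% fructose with G418, at 30 °C. Cells in PBS pH 7.4 at OD600 ~10 received 100 µM compound (1% DMSO final) and 10 mM 14C-fructose for 10 min. Cold quench pH 5.5 and filtration followed, with scintillation read-out. Controls: 1% DMSO and 100 µM MSNBA.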

[1] = Differential Nuclear Staining; format: cell-based; settings: human
Method in brief: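 CC50 determined by DNS assay in CCRF-CEM (RPMI) and in non-cancerous HS-27 fibroblasts (DMEM). Both media had 10% FBS and penicillin/streptomycin, at 37 °C and 5% CO2. Cells were seeded at 10,000/well (HS-27 at 3,000/well) and treated at 0.5–100 µM for 48 h, in quadruplicate. Hoechst and PI were added 2 h before imaging. Controls: DMSO, H2O2 and untreated. Ratio = HS-27 CC50 / CEM CC50.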

CEM cells = experiment: Cell cycle analysis by flow cytometry; format: cell-based, human; settings: CEM, 10, 25 or 50 μM, 72 h
normal WBCs = experiment: MTT viability assay on non-transformed WBCs; format: cell-based, human; settings: 187.2 μM vs 1.7 μM
[2] = test system: p-mTOR, CDK2, GRP78 and Caspase 3 in F18-treated cells; experiment: Western blotting of cell signaling proteins; format: cell-based, human; settings: 10 μM, 6 h
Method in brief: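 Treated cells were washed in cold PBS and lysed in Laemmli buffer (62.5 mM Tris-HCl pH 6.8, 10% glycerol, 2% SDS) with protease inhibitors, then sonicated and protein quantified. Membranes were blocked 45 min in PBS-Tween-5% milk. Primary antibodies ran 3 h and secondary 1 h, both at room temperature. Controls: untreated and staurosporine.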

| SMILES | xenograft volume of untreated group relative to treated group (CEM xenograft tumor) | decrease of relative transport activity of GLUT4, primary screen (human GLUT4) | decrease of relative transport activity of GLUT1, primary screen (human GLUT1) | inhibition of GLUT5 transport activity, primary screen (human GLUT5) | also measured |
| --- | --- | --- | --- | --- | --- |
| COc1cccc2c1C(=O)c1c(O)c3c(c(O)c1C2=O)C[C@@](O)(C(=O)CO)C[C@@H]3O[C@H]1C[C@H](N)[C@H](O)[C@H](C)O1 [doxorubicin, reference compound] | approximately 1.5 times | – | – | – | – |
| CC(=O)CC(=O)Nc1ccc(Cl)c(C(F)(F)F)c1 [Fasentin] | – | – | – | – | pIC50 (GLUT1): 5.00 |
| Cc1cccc2sc(NC(=O)CN3C(=O)S/C(=C/c4ccco4)C3=O)nc12 [Compound F8, 2-(5-(Furan-2-ylmethylene)-2,4-dioxothiazolidin-3-yl)-N-(4-methylbenzo[d]thiazol-2-yl)acetamide] | – | at least 50% | at least 50% | – | – |
| O=C(CN1C(=O)S/C(=C/c2ccco2)C1=O)Nc1ccc(Cl)c(Cl)c1 [Compound F19, N-(3,4-dichlorophenyl)-2-(5-(furan-2-ylmethylene)-2,4-dioxothiazolidin-3-yl) acetamide] | – | at least 50% | at least 50% | neither F18 nor F19 affected the transport activity of GLUT5 | selectivity ratio at 48 h [1]: > 12.8 |
| O=C(CN1C(=O)S/C(=C/c2ccco2)C1=O)Nc1nc2ccccc2s1 [Compound F18, N-(benzo[d]thiazol-2-yl)-2-(5-(furan-2-ylmethylene)-2,4-dioxothiazolidin-3-yl)acetamide] | ~2 times | at least 50% | at least 50% | neither F18 nor F19 affected the transport activity of GLUT5 | cell cycle effect (CEM cells): arrest of the cell cycle in the sub G0/G1phase; ratio of IC50 WBCs to CEM cell line (normal WBCs): 100 times; weight loss or signs of toxicity (CEM xenograft tumor; mouse, in vivo, ip, 50 mg/kg): no considerable weight loss or any other noticeable signs of toxicity; caspase 3 [2]: activation; level of CDK2 [2]: decrease; level of endoplasmic stress marker GRP78 [2]: increase; level of phosphorylated mTOR [2]: decrease; GLUT1 relative activity retained (human GLUT1): almost completely |
| O=C(CN1C(=O)S/C(=C/c2ccco2)C1=O)Nc1ccc([N+](=O)[O-])cc1 [Compound F14, 2-(5-(Furan-2-ylmethylene)-2,4-dioxothiazolidin-3-yl)-N-(4-nitrophenyl) acetamide] | – | did not inhibit | did not inhibit | did not inhibit | – |
